The results in this text go back to ChEMBL document CHEMBL6127097, “Structure-Guided Discovery of cis-Hexahydro-pyrido-oxazinones as Reversible, Drug-like Monoacylglycerol Lipase Inhibitors” (J Med Chem, 2024).

Active and inactive are the calls of the source.

The nature of data set [1]: Octanol-water partition coefficient, logD of the compound at pH 7.4 incubated for 1.5 hrs by shake flask based LC-UV/MS analysis. The conditions noted are these: pH 7.4, 1.5 h, 1.5 h. It is filed as physicochemical. The procedure, abridged:
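CAMDIS shake-flask variant. 10 mM DMSO stock is diluted into 25 mM phosphate pH 7.4 over a 1-octanol-impregnated PVDF membrane and shaken 1.5 h at 21 °C, at two octanol/buffer ratios, in triplicate. Remaining aqueous concentration is read by LC/MS; logD comes from the difference with and without octanol.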

Data set [2] can be described thus: Free fraction in human plasma incubated for 5 hrs by equilibrium dialysis based LC-MS/MS analysis. The data set is classed as ADME, cell-free. The method, boiled down: (§1)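 Equilibrium dialysis across a 12–14 kDa cutoff membrane in a Teflon 96-well device. Pooled frozen plasma is adjusted to pH 7.4 and spiked at 1000 nM initial total, against Soerensen buffer pH 7.4. Incubation is 5 h at 37 °C, 5% CO2, with diazepam control in each well. %fu = 100 × buffer/matrix concentration after dialysis; recovery accepted at 80–120%.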

The nature of data set [3]: Effective permeability of compound at pH 7.4 at 20 uM incubated for 18 hrs by LCMS analysis. It is filed as ADME. The following applies: not told, read-out: Peff. The method, boiled down: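 PAMPA passive permeability. Donor holds 20 µM sample in 50 mM phosphate-buffered saline pH 7.4, at most 5% DMSO, in triplicate. The lipid/oil/lipid trilayer-impregnated hydrophobic filter sandwich is left unshaken 18 h at 21 °C. Reference, donor and acceptor solutions are analysed by LCMS to give P_eff.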

Data set [4] is described as follows: Chemical stability at pH 1 incubated for 2 hrs. It is filed as physicochemical. The conditions noted are these: buffer, pH 1, 2 h. The procedure, abridged:
(§2)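 Compound was held in aqueous buffer at the stated pH for 2 h at 37 °C.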

The nature of data set [5]: Chemical stability at pH 6.5 incubated for 2 hrs. The conditions noted are these: buffer, pH 6.5, 2 h. It is filed as physicochemical. The method, boiled down:
as §2

Data set [6] has as its target T1, Monoglyceride lipase (Rattus norvegicus, UniProt Q8R431).
T1 sequence (Q8R431 whole entry): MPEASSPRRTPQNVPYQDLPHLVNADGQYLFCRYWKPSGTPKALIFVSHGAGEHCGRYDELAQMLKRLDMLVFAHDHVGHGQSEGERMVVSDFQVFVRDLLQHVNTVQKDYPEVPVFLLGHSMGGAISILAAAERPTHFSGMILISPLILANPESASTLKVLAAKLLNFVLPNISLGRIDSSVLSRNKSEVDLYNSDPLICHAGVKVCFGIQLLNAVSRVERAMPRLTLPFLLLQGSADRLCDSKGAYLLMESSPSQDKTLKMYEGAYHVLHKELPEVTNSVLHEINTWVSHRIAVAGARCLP
The experiment in a line: Binding affinity to rat MAGL assessed as equilibrium dissociation constant by SPR analysis. The method, boiled down:
(§3)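 Human or rat MAGL was immobilized by amine coupling without ethanolamine quenching. Runs were done at 18 °C in 10 mM HEPES, 150 mM NaCl, 0.05% P20, 50 µM EDTA, pH 7.4, with 1% DMSO. Single-cycle kinetics used five concentrations, top 1 µM in 2-fold steps, at 30 µL/min, giving kon, koff and Kd.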

Data set [7] in a line: Plasma protein binding in human assessed as fraction unbound by equilibrium dialysis based LC-MS/MS method. The data set is classed as ADME, cell-free. The procedure, abridged: as §1
The subject of data set [8] is human P-gp. In words: Apparent permeability across apical to basolateral side in pig LLC-PK1 cells expressing human P-gp. It is filed as ADME, cell-based, Sus scrofa. The method, boiled down: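 LLC-PK1 porcine kidney cells transfected with human or mouse P-gp were grown as polarized monolayers on filter membranes. Compound was dosed to the apical side and receiver appearance followed over 3 h at 37 °C. A→B Papp was measured with the P-gp inhibitor zosuquidar present at 1 µM.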

A short description of data set [9]: Cmax in Wistar rat at 5 mg/kg, po measured upto 24 hrs by LC-MS/MS analysis. The data set is classed as ADME, organism-based. The conditions noted are these: in vivo. The method, boiled down:
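Male Wistar rats (N = 3 per group) received a single dose. The i.v. dose was 1 mg/kg in NMP/0.9% NaCl 30:70. The p.o. dose was 5 mg/kg in NMP/HPMC/diisooctyl sulfosuccinate 10:90. Blood was taken into K2EDTA from 0.083 (i.v.) or 0.25 h to 24 h. Plasma was assayed by LC-MS/MS and analysed non-compartmentally.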

Data set [10] can be described thus: Drug concentration in mouse CSF at 10 mg/kg, ip measured after 4 hrs. The data set is classed as ADME, organism-based, Cerebrospinal fluid. The following applies: read-out: Ct.
Data set [11] is described as follows: Drug concentration in mouse CSF at 30 mg/kg, ip measured after 4 hrs. The data set is classed as ADME, organism-based, Cerebrospinal fluid. The conditions noted are these: read-out: Ct.
Data set [12] can be described thus: Average drug concentration in mouse plasma at 30 mg/kg, ip measured after 8 hrs. It is filed as ADME, organism-based. The following applies: in vivo. The procedure, abridged:
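In a time course, mice were injected i.p. with 30 mg/kg in NaCl/DMSO/Tween 80 (80/10/10). Average plasma levels were determined at the stated time points over 24 h.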

Data set [13] is described as follows: Drug concentration in mouse CSF at 30 mg/kg, ip measured after 24 hrs. The following applies: read-out: Ct. The data set is classed as ADME, organism-based, Cerebrospinal fluid.
For data set [14], the target named is T2, Monoglyceride lipase (Rattus norvegicus) (UniProt Q8R431).
T2 sequence (whole entry): T1 sequence (Q8R431 whole entry)
The experiment in a line: Binding affinity to rat MAGL assessed as association rate constant by SPR analysis. The procedure, abridged: as §3

Data set [15] has as its system LLC-PK1. The experiment in a line: Substrate activity at mouse P-gp expressed in LLC-PK1 cells assessed as efflux ratio incubated for 3 hrs. The data set is classed as cell-based. The method, boiled down: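 LLC-PK1 porcine kidney cells transfected with human or mouse P-gp, grown as polarized monolayers on filter plates. Compound is dosed apically or basolaterally and transport followed 3 h at 37 °C. Efflux ratio comes from unidirectional Papp; 1 µM zosuquidar defines permeability without P-gp.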

The test system of data set [16] is Mus musculus. In words: Upregulation of brain 2-AG level in ip dosed mouse measured after 4 hrs. It is filed as functional, organism-based. The following applies: dose 3-30 mg/kg. The procedure, abridged:
(§4)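 Mice dosed i.p. in NaCl/DMSO/TW80 (80/10/10): 3, 10 or 30 mg/kg with sacrifice at 4 h, or 30 mg/kg over a 24 h time course. Brain extract 2-AG and AA were measured by LC/MS.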

The target in data set [17] is T3, Monoglyceride lipase (Mus musculus) (UniProt O35678).
T3 sequence (whole entry): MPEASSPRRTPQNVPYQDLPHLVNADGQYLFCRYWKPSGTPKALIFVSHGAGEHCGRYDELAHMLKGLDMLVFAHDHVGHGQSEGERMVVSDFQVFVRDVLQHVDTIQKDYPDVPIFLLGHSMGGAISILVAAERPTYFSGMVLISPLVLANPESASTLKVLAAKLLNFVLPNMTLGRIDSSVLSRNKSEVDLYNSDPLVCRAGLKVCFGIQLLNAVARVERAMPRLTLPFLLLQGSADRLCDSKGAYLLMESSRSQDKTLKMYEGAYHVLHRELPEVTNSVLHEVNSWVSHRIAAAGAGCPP
In words: In vivo receptor occupancy at MAGL receptor in mouse at 30 mg/kg, ip measured after 4 hrs. The data set is classed as functional, organism-based.

Data set [18] concerns the target T3, Monoglyceride lipase (Mus musculus). The experiment in a line: In vivo receptor occupancy at MAGL receptor in mouse at 3 mg/kg, ip measured after 4 hrs. The data set is classed as functional, organism-based.
In data set [19] the test system is Mus musculus. In words: Upregulation of brain 2-AG level in mouse at 30 mg/kg, ip measured after 2 hrs. It is filed as functional, organism-based. The method, boiled down:
as §4

The subject of data set [20] is Mus musculus. The experiment in a line: Antiinflammatory activity in LPS-induced CD-1 mouse neuroinflammation model assessed as decrease in peripheral tissue LCN2 mRNA expression at 30 mg/kg, ip measured after 6 hrs by qRT-PCR analysis. The data set is classed as functional, organism-based. The procedure, abridged: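 CD-1 mice were dosed with NaCl + vehicle, LPS (5 mg/kg) + vehicle, or LPS + inhibitor at 30 mg/kg i.p. (vehicle NaCl/DMSO/Tween 80, 80/10/10). They were sacrificed 6 h post-compound. LCN2 and IL1b mRNA in peripheral tissue were measured by droplet digital qRT-PCR.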

With `O=C1CO[C@H]2CCN(C(=O)N3CCC(Cc4ccc(C(F)(F)F)cc4)CC3)C[C@H]2N1` [listing 1 of 2 here], in data set [1], the logD is listed as 3.3. Also, in data set [2], the fraction unbound at 5 h turned out to be 0.043. For the same compound, the Papp at 18 h, 20 µM in data set [3] came to 12.8 ×10⁻⁶ cm/s. The Stability result in data set [4] and in [5] was “Stable” throughout. Besides, the Kd in data set [6] was found to be 64 nM. In addition, the free fraction (fraction unbound) in [7] came out at 0.043. In addition, the Papp A→B in data set [8] came to 17.6 ×10⁻⁶ cm/s. Also, the peak concentration (Cmax) in [9] was 1290 ng/mL. In addition, the concentration at 4 h in data set [10] worked out at 123 nM; in data set [11] it was 455 nM. In [12], this compound returned a Cave of 21089 nM. Besides, the concentration at 24 h in [13] stood at 2 nM.

In the case of `O=C1CO[C@H]2CCN(C(=O)N3CCC(Cc4ccc(C(F)(F)F)cc4)CC3)C[C@H]2N1` [listing 2 of 2 here], the K in data set [14] was 2.6 10^5/M/s. For the same compound, the Ratio in [15] worked out at 4. Besides, the Activity entry in data set [16] was “Dose-Dependent Effect”; in [17], 93%; in data set [18], 49%. In addition, in data set [19], the outcome was Active. The result in [20] was inactive.
